≈ marks a conversion by molar mass, not a printed value.
Legend:
[1] = system: Streptococcus sp. 'group B'; test: Antimicrobial activity against Group B streptococcus serotype VI R1 harboring F395L, V405A, R433H, H438Y, and G648A mutations in PBP 2X and T567I mutation in PBP 2B by broth microdilution method; type: functional
Method in brief: (§1)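 Broth microdilution MICs following CLSI guidelines, using a commercial panel system; GBS clinical isolates and reference strains grown in Todd-Hewitt broth at 37°C. Each strain tested five times to confirm reproducibility, with S. pneumoniae ATCC 49619 as quality-control strain. No β-lactamase activity by acidimetric method in any strain.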

[2] = system: Streptococcus sp. 'group B'; test: Antimicrobial activity against Group B streptococcus serotype VI R6 harboring F395L, V405A, R433H, H438Y, A374V and G648A mutations in PBP 2X and T567I mutation in PBP 2B by broth microdilution method; type: functional; method in brief: as §1
[3] = system: Streptococcus sp. 'group B'; test: Antimicrobial activity against Group B streptococcus R8 harboring T77I, S353F and A514V in PBP 2X; V80A and G613R in PBP 2B; and L45P, N163K, N723S and G527V in PBP 1A by broth microdilution method; type: functional; method in brief: as §1
[4] = system: Streptococcus sp. 'group B'; test: Antimicrobial activity against Group B streptococcus serotype V C1 harboring E63K mutation in PBP 2A and L41S mutation in PBP 1B by broth microdilution method; type: functional; method in brief: as §1
[5] = system: Streptococcus sp. 'group B'; test: Antimicrobial activity against Group B streptococcus serotype III N3 by broth microdilution method; type: functional
Method in brief: (§2)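 Broth microdilution MICs read on a commercial dried panel system (type 3J), following CLSI guidelines. Isolates were grown in Todd-Hewitt broth at 37°C. Each strain was tested five times for reproducibility, with S. pneumoniae ATCC 49619 as the quality-control strain. β-lactamase activity was checked by the acidimetric method.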

[6] = system: Streptococcus sp. 'group B'; test: Antimicrobial activity against Group B Streptococcus serotype III NEM 316 by broth microdilution method; type: functional; method in brief: as §2
[7] = system: Streptococcus sp. 'group B'; test: Antimicrobial activity against Group B streptococcus serotype VI N4 harboring E63K mutation in PBP 2A and L41S mutation in PBP 1B by broth microdilution method; type: functional; method in brief: as §1
[8] = system: Streptococcus sp. 'group B'; test: Antimicrobial activity against Group B streptococcus serotype Ib R3 harboring Q557E, A400V mutations in PBP 2X and T567I, G539E mutations in PBP 2B by broth microdilution method; type: functional; method in brief: as §1
[9] = system: Streptococcus sp. 'group B'; test: Antimicrobial activity against Group B streptococcus serotype VI R5 harboring F395L, V405A, R433H, H438Y, and G648A mutations in PBP 2X and T567I mutation in PBP 2B by broth microdilution method; type: functional; method in brief: as §1
[10] = system: Streptococcus sp. 'group B'; test: Antimicrobial activity against Group B streptococcus serotype VI R4 harboring Q557E mutation in PBP 2X and T567I, Y262N mutations in PBP 2B by broth microdilution method; type: functional; method in brief: as §1
[11] = system: Streptococcus sp. 'group B'; test: Antimicrobial activity against Group B streptococcus serotype Ib C2 harboring E63K mutation in PBP 2A and L41S mutation in PBP 1B by broth microdilution method; type: functional; method in brief: as §1
[12] = system: Streptococcus sp. 'group B'; test: Antimicrobial activity against Group B Streptococcus serotype Ia N1 harboring E63K mutation in PBP 2A and L41S mutation in PBP 1B by broth microdilution method; type: functional; method in brief: as §1
[13] = system: Streptococcus sp. 'group B'; test: Antimicrobial activity against Group B streptococcus serotype Ia R7 harboring T77I, F395V and S353F in PBP 2X; V80A and G613R in PBP 2B; and L45P, N163K, N723S and Y470F in PBP 1A by broth microdilution method; type: functional; method in brief: as §1
[14] = system: Streptococcus sp. 'group B'; test: Antimicrobial activity against Group B Streptococcus serotype V harboring E63K mutation in PBP 2A and L41S mutation in PBP 1B by broth microdilution method
[15] = system: Streptococcus sp. 'group B'; test: Antimicrobial activity against Group B streptococcus serotype VI R2 harboring F395L, V405A, R433H, H438Y, and G648A mutations in PBP 2X and T567I mutation in PBP 2B by broth microdilution method; type: functional; method in brief: as §1
[16] = system: Streptococcus sp. 'group B'; test: Antimicrobial activity against Group B streptococcus serotype Ib N2 harboring E63K mutation in PBP 2A and L41S mutation in PBP 1B by broth microdilution method; type: functional; method in brief: as §1

SMILES | MIC [1] | MIC [2] | MIC [3] | MIC [4] | MIC [5] | MIC [6] | MIC [7] | MIC [8] | MIC [9] | MIC [10] | MIC [11] | MIC [12] | MIC [13] | MIC [14] | MIC [15] | MIC [16]
CC[C@H]1OC(=O)[C@H](C)[C@@H](O[C@H]2C[C@@](C)(OC)[C@@H](O)[C@H](C)O2)[C@H](C)[C@@H](O[C@@H]2O[C@H](C)C[C@H](N(C)C)[C@H]2O)[C@](C)(OC)C[C@@H](C)C(=O)[C@H](C)[C@@H](O)[C@]1(C)O [CLARITHROMYCIN] | ≤ 0.12 µg/mL | ≤ 0.12 µg/mL | 1 µg/mL (≈ 1.34 µM) | ≤ 0.12 µg/mL | ≤ 0.12 µg/mL | ≤ 0.12 µg/mL | ≤ 0.12 µg/mL | ≤ 0.12 µg/mL | ≤ 0.12 µg/mL | > 2 µg/mL | ≤ 0.12 µg/mL | ≤ 0.12 µg/mL | 2 µg/mL (≈ 2.67 µM) | ≤ 0.12 µg/mL | ≤ 0.12 µg/mL | ≤ 0.12 µg/mL
CCC[C@@H]1C[C@@H](C(=O)N[C@@H]([C@H]2O[C@H](SC)[C@H](O)[C@@H](O)[C@H]2O)[C@H](C)Cl)N(C)C1 [CLINDAMYCIN] | ≤ 0.12 µg/mL | ≤ 0.12 µg/mL | ≤ 0.12 µg/mL | ≤ 0.12 µg/mL | ≤ 0.12 µg/mL | ≤ 0.12 µg/mL | ≤ 0.12 µg/mL | ≤ 0.12 µg/mL | ≤ 0.12 µg/mL | > 1 µg/mL | ≤ 0.12 µg/mL | ≤ 0.12 µg/mL | ≤ 0.12 µg/mL | ≤ 0.12 µg/mL | ≤ 0.12 µg/mL | ≤ 0.12 µg/mL
CC[C@H]1OC(=O)[C@H](C)[C@@H](O[C@H]2C[C@@](C)(OC)[C@@H](O)[C@H](C)O2)[C@H](C)[C@@H](O[C@@H]2O[C@H](C)C[C@H](N(C)C)[C@H]2O)[C@](C)(O)C[C@@H](C)C(=O)[C@H](C)[C@@H](O)[C@]1(C)O [ERYTHROMYCIN] | ≤ 0.12 µg/mL | ≤ 0.12 µg/mL | > 2 µg/mL | ≤ 0.12 µg/mL | ≤ 0.12 µg/mL | ≤ 0.12 µg/mL | ≤ 0.12 µg/mL | ≤ 0.12 µg/mL | ≤ 0.12 µg/mL | > 2 µg/mL | ≤ 0.12 µg/mL | ≤ 0.12 µg/mL | > 2 µg/mL | ≤ 0.12 µg/mL | ≤ 0.12 µg/mL | ≤ 0.12 µg/mL
C[C@H]1COc2c(N3CCN(C)CC3)c(F)cc3c(=O)c(C(=O)O)cn1c23.C[C@H]1COc2c(N3CCN(C)CC3)c(F)cc3c(=O)c(C(=O)O)cn1c23.O [LEVOFLOXACIN] | 8 µg/mL | 4 µg/mL | > 8 µg/mL | 0.5 µg/mL | 0.5 µg/mL | 0.5 µg/mL | 0.5 µg/mL | > 8 µg/mL | 4 µg/mL | 2 µg/mL | > 8 µg/mL | 1 µg/mL | > 8 µg/mL | 0.5 µg/mL | 8 µg/mL | 0.5 µg/mL
C[C@@H](O)[C@H]1C(=O)N2C(C(=O)O)=C(S[C@@H]3CN[C@H](C(=O)N(C)C)C3)[C@H](C)[C@H]12 [MEROPENEM] | 0.25 µg/mL (≈ 0.652 µM) | 0.5 µg/mL (≈ 1.3 µM) | 0.25 µg/mL (≈ 0.652 µM) | ≤ 0.12 µg/mL | ≤ 0.12 µg/mL | ≤ 0.12 µg/mL | ≤ 0.12 µg/mL | 0.25 µg/mL (≈ 0.652 µM) | 0.25 µg/mL (≈ 0.652 µM) | 0.25 µg/mL (≈ 0.652 µM) | ≤ 0.12 µg/mL | ≤ 0.12 µg/mL | 0.25 µg/mL (≈ 0.652 µM) | ≤ 0.12 µg/mL | 0.5 µg/mL (≈ 1.3 µM) | ≤ 0.12 µg/mL
CC1(C)S[C@@H]2[C@H](NC(=O)Cc3ccccc3)C(=O)N2[C@H]1C(=O)O [PENICILLIN G] | 0.5 µg/mL (≈ 1.5 µM) | 0.5 µg/mL (≈ 1.5 µM) | 1 µg/mL (≈ 2.99 µM) | 0.06 µg/mL (≈ 0.179 µM) | 0.06 µg/mL (≈ 0.179 µM) | 0.06 µg/mL (≈ 0.179 µM) | 0.06 µg/mL (≈ 0.179 µM) | 0.5 µg/mL (≈ 1.5 µM) | 0.25 µg/mL (≈ 0.748 µM) | 0.5 µg/mL (≈ 1.5 µM) | 0.06 µg/mL (≈ 0.179 µM) | 0.06 µg/mL (≈ 0.179 µM) | 1 µg/mL (≈ 2.99 µM) | 0.06 µg/mL (≈ 0.179 µM) | 0.5 µg/mL (≈ 1.5 µM) | 0.06 µg/mL (≈ 0.179 µM)
CN(C)[C@@H]1C(O)=C(C(N)=O)C(=O)[C@@]2(O)C(O)=C3C(=O)c4c(O)cccc4[C@@](C)(O)[C@H]3C[C@@H]12 [TETRACYCLINE] | > 4 µg/mL | > 4 µg/mL | > 4 µg/mL | > 4 µg/mL | > 4 µg/mL | ≤ 0.5 µg/mL | > 4 µg/mL | ≤ 0.5 µg/mL | > 4 µg/mL | > 4 µg/mL | ≤ 0.5 µg/mL | > 4 µg/mL | > 4 µg/mL | > 4 µg/mL | > 4 µg/mL | ≤ 0.5 µg/mL
